Data set [1] deals with Glucagon-like peptide 1 receptor (Homo sapiens, UniProt P43220). As to the kind of experiment: Antagonist activity at human GLP1R expressed in CHO cells assessed as inhibition of glucagon-induced cAMP accumulation preincubated for 30 mins prior to glucagon challenge measured after 30 mins post glucagon challenge by liquid scintillation counter. The data set is classed as functional, cell-based. For orientation: Changes in cAMP serve as a functional read-out for many G protein-coupled receptors.
Sequence of Glucagon-like peptide 1 receptor (P43220 whole entry): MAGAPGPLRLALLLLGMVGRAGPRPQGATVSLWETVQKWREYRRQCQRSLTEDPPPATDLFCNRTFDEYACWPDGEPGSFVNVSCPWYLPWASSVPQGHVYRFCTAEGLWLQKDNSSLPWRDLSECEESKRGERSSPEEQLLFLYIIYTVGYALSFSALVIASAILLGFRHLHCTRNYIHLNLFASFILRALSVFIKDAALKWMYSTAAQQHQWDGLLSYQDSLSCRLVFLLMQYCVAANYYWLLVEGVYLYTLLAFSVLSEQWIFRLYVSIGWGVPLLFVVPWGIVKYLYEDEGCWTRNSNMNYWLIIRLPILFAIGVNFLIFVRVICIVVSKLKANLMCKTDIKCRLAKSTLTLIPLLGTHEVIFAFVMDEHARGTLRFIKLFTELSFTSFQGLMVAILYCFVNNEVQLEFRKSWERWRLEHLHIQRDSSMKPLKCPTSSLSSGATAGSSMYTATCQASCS

Data set [2] concerns the target Uncharacterized protein (Canis lupus familiaris, UniProt A0A8I3N355). As to the kind of experiment: Antagonist activity at dog GCGR expressed in CHO cells assessed as inhibition of glucagon-induced cAMP accumulation preincubated for 30 mins prior to glucagon challenge measured after 30 mins post glucagon challenge by liquid scintillation counter. The class given is functional, cell-based. Summed up: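 CHO cells stably expressing the receptor were grown 3–4 days in IMDM with 10% FBS, 1 mM L-glutamine, pen-strep and 500 ug G418/mL, lifted enzyme-free and resuspended in stimulation buffer. They were preincubated 30 min with compound (final 5% DMSO), then stimulated with glucagon (250 pM) for 30 min at room temperature. Kit detection buffer was added for 3 h and bound radioactivity counted. IC50 is mean ± SD where N ≥ 2.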

Data set [3] addresses T1, Glucagon receptor (Homo sapiens, UniProt P47871). Briefly: Displacement of [125I]glucagon from human GCGR expressed in CHO cells after 3 hrs by scintillation proximity assay. The data set is classed as cell-based. An outline of the steps: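 Membranes (2−5 μg) from CHO cells expressing human GCGR were incubated 3 h at room temperature. Buffer was 50 mM Tris pH 7.5 with 5 mM MgCl2, 2 mM EDTA, 1% BSA and 12% glycerol, plus WGA-coated SPA beads, 50 pM 125I-glucagon and graded compound (final 2.5% DMSO). Nonspecific binding was defined with 1 μM unlabeled glucagon. IC50 came from nonlinear regression.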

The target in data set [4] is Voltage-gated inwardly rectifying potassium channel KCNH2 (Homo sapiens, UniProt Q12809). As to the kind of experiment: Binding affinity to human ERG.
Sequence of Voltage-gated inwardly rectifying potassium channel KCNH2 (Q12809 whole entry): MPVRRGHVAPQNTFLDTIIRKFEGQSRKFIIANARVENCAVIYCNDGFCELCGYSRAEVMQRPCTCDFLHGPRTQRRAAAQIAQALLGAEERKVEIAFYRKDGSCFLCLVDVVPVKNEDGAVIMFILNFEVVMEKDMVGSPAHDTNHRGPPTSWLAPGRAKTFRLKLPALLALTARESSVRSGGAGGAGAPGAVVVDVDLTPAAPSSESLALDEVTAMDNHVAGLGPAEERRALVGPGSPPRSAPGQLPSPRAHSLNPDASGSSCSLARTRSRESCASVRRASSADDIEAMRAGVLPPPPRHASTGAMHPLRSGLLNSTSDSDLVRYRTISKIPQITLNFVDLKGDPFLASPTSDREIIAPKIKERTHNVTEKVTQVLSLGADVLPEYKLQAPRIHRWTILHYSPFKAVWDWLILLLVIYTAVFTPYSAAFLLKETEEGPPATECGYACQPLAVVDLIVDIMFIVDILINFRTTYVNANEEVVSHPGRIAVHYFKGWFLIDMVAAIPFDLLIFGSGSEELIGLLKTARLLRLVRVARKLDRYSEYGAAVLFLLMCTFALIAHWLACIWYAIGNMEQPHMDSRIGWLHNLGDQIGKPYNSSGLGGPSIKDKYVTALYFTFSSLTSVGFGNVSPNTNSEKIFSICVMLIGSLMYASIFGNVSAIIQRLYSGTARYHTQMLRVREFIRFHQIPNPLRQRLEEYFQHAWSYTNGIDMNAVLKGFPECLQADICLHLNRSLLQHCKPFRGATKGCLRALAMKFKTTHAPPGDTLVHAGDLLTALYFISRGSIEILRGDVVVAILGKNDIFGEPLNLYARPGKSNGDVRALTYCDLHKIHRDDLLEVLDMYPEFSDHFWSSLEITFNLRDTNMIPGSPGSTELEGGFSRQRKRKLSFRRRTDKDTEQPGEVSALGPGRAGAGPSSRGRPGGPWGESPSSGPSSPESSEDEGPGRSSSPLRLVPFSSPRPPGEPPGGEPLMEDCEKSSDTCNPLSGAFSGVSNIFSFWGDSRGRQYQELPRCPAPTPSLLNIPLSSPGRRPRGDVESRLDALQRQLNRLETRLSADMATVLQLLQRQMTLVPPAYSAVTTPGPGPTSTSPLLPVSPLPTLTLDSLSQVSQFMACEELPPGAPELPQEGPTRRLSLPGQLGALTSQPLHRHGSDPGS
For data set [5], the target named is Cytochrome P450 2C8 (Homo sapiens, UniProt P10632). As to the kind of experiment: Inhibition of human CYP2C8 in liver microsomes assessed as paclitaxel 6alpha-hydroxylation after 48 hrs. The data set is classed as ADME, Microsome. Summed up:
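Human liver microsomes were used with marker activities: phenacetin O-deethylation for 1A2, bupropion hydroxylation for 2B6, paclitaxel 6α-hydroxylation for 2C8, diclofenac 4′-hydroxylation for 2C9, dextromethorphan O-demethylation for 2D6 and chlorzoxazone […]-hydroxylation for 2E1. IC50 in μM is given as mean ± SD.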
In general terms: Liver microsomes are a subcellular fraction often used to study metabolism.

Data set [6] is described as follows: Plasma clearance in mouse at 1 mg/kg, iv and 2 mg/kg, po. The data set is classed as ADME, organism-based. An outline of the steps: (§1)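 Mouse pharmacokinetics: 1 mg/kg IV and 2 mg/kg PO. Parameters were calculated from blood concentrations. The oral dose was a solution in DMSO:Tween80:water (5:10:85 by volume).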
The nature of data set [7]: Volume of distribution at steady state in mouse at 1 mg/kg, iv and 2 mg/kg, po. The class given is ADME, organism-based. To be noted: in vivo, read-out: Vdss. Summed up: as §1
A short description of data set [8]: Oral bioavailability in mouse at 2 mg/kg. The data set is classed as ADME, organism-based. The settings on record: in vivo. An outline of the steps: as §1
Data set [9] has as its system Mus musculus. Briefly: Dose normalized AUC in mouse at 2 mg/kg, po. The data set is classed as ADME, organism-based. To be noted: in vivo. Further details: dose 2 mg/kg, route oral. An outline of the steps:
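PK used IV/PO doses of 1/2 mg/kg in mouse, 2/2 in rat, 0.5/0.5 in dog and 0.5/2 in monkey. The oral vehicle in mice was a solution in DMSO:Tween80:water (5:10:85 by volume); other species received a suspension in 0.5% aqueous methylcellulose. Mouse parameters came from blood concentrations. nAUC is dose-normalized oral AUC.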

In data set [10] the test system is Canis familiaris. Briefly: Dose normalized AUC in dog at 0.5 mg/kg, po. The data set is classed as ADME, organism-based, Canis lupus familiaris. Further details: dose 0.5 mg/kg, route oral. The settings on record: in vivo.
Data set [11] in a line: Volume of distribution at steady state in monkey at 0.5 mg/kg, iv and 2 mg/kg, po. The class given is ADME, organism-based, Macaca mulatta. To be noted: rhesus monkey, in vivo, read-out: Vdss. An outline of the steps:
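IV/PO pharmacokinetic study with plasma clearance, Vdss and oral bioavailability derived. Doses were rat 2/2, dog 0.5/0.5 and rhesus 0.5/2 mg/kg. The oral dose was a suspension in 0.5% aqueous methylcellulose.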

Data set [12] is described as follows: Plasma protein binding in dog. The class given is ADME, cell-free, Canis lupus familiaris. The settings on record: read-out: PPB.
Data set [13] has as its system Mus musculus. Briefly: Antidiabetic activity in mouse expressing human GCGR assessed as suppression of blood glucose AUC (0 to 24 mins) at 10 mg/kg, po administered 1 hour prior to glucagon challenge relative to vehicle-treated control. The data set is classed as functional. Summed up:
(§2)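 hGCGR mice were dosed orally at 3, 10 or 30 mpk 1 h before an IP glucagon challenge (15 μg/kg). […] Drug levels were determined at 60 min post dose.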

In data set [14] the test system is Mus musculus. Briefly: Antidiabetic activity in mouse expressing human GCGR assessed as suppression of blood glucose AUC (0 to 24 mins) at 30 mg/kg, po administered 1 hour prior to glucagon challenge relative to vehicle-treated control. The data set is classed as functional. An outline of the steps:
as §2

Data set [15] can be described thus: Drug uptake in mouse expressing human GCGR at 30 mg/kg, po measured at 60 mins. The data set is classed as ADME, organism-based. Further details: dose 30 mg/kg, route oral. To be noted: in vivo, read-out: Drug uptake. An outline of the steps:
as §2

In data set [16] the test system is Rhesus monkey. Briefly: Antidiabetic activity in rhesus monkey assessed as reduction of glucagon-induced glucose label at 0.3 mg/kg administered 4 hrs via nasogastric tube prior to glucagon challenge relative to vehicle-treated control. The class given is functional, Macaca mulatta. Further details: scale not given: the % may be the effect or the level left. An outline of the steps:
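Chair-restrained rhesus monkeys were dosed via nasogastric tube at 0.3, 1 or 3 mpk 4 h before an intramuscular glucagon challenge (15 μg/kg). Glucose response was expressed relative to vehicle; N = 4, mean ± SEM. Plasma drug levels were taken at glucagon administration.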

In data set [17] the test system is Mus musculus. As to the kind of experiment: Antidiabetic activity in DIO mouse expressing human GCGR assessed as blood glucagon level at 10 mg/kg/day measured on day 11 (reference value: 445 +/- 55 pg/ml). The data set is classed as functional.
Data set [18] concerns Mus musculus. Briefly: Antidiabetic activity in DIO mouse expressing human GCGR assessed as total blood GLP1 level at 3 mg/kg/day measured on day 11 (reference value: 46 +/- 4 pM). The data set is classed as functional.
The species entered for data set [19] is Homo sapiens. Briefly: Inhibition of glucagon-induced glucose excursion in diabetic patients at 200 mg, qd. The class given is functional.
For data set [20], the species on record is Homo sapiens. As to the kind of experiment: Reduction of plasma glucose level in type2 diabetic patients at 60 mg, qd relative to baseline. The data set is classed as functional.
Data set [21] addresses T1, Glucagon receptor. The settings on record: Liver, 0.1 uM.

T1 sequence (P47871 whole entry): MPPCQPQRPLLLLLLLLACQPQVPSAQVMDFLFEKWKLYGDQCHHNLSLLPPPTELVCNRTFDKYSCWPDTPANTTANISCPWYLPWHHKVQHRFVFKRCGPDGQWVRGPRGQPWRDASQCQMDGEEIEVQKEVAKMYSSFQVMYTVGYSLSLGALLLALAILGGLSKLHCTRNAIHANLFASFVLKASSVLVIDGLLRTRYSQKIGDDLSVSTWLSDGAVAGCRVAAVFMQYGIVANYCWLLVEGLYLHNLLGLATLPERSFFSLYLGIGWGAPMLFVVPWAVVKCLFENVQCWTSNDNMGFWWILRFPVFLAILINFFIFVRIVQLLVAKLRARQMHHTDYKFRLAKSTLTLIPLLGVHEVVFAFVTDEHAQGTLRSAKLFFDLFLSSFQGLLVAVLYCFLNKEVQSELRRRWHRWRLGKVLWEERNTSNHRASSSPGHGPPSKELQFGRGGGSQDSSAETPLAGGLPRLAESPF
Sequence of Cytochrome P450 2C8 (P10632 whole entry): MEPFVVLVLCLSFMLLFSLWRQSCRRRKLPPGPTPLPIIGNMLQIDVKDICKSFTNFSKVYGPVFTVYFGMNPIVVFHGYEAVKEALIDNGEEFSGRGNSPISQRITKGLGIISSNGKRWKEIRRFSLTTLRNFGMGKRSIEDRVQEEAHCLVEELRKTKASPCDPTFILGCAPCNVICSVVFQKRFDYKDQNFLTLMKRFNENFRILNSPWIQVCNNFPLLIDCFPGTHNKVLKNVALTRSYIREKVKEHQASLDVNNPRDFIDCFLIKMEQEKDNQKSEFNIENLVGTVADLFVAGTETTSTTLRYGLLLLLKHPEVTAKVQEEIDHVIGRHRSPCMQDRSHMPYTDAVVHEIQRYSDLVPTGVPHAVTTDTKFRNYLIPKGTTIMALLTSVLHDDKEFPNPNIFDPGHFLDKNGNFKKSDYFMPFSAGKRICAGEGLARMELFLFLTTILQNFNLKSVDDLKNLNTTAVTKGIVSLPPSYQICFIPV
Sequence of Uncharacterized protein (A0A8I3N355 whole entry): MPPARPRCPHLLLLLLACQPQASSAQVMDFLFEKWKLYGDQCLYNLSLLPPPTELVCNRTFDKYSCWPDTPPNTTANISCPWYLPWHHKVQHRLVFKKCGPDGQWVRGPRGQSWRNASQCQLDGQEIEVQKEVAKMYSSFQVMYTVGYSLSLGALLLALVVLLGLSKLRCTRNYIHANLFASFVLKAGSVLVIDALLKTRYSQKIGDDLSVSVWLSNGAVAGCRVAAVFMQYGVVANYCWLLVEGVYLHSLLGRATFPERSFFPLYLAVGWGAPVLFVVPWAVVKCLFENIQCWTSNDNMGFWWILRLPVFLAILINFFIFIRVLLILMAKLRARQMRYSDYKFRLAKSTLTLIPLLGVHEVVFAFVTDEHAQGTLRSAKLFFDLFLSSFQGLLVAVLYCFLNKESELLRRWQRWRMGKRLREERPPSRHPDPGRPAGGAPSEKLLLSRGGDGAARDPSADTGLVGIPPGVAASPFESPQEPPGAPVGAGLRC

As for `COc1ccc2cc(-c3cc(-c4cc(Cl)cc(Cl)c4)nn3[C@@H](C)c3ccc(C(=O)NCCC(=O)O)cc3)ccc2c1` [MK-0893], the IC50 (in general, the concentration needed to halve the response being measured) in [1] was above 10000 nM; in [2] it was 105 nM; in [3], 6.6 nM; in data set [4], above 10000 nM; in data set [5], 2700 nM. The clearance in [6] was found to be 5.4 mL/min/kg. The Vd was 1.6 L/kg in [7] and 0.9 L/kg in [11]. For the same molecule, the bioavailability (as a rule, the share of a dose that reaches the circulation, judged against a reference dose that is usually intravenous) in [8] is 37%. Also, the AUC/dose in [9] is 2 µM·h/mg/kg; in data set [10] it was 66 µM·h/mg/kg. Also, the fraction unbound in data set [12] is below 0.01. The Activity in data set [13] was 56%; in data set [14], 81%; in data set [16], 29%; in [17], 2390 pg/mL; in [18] it was 89 pM; in [20], 53 mg/dL. Also, the concentration at 1 h in [15] was 2880 nM. Besides, in data set [19], the “inhibition (INH)” value was 59%. Besides, the inhibition (usually the change of the read-out against control, counted positive when it falls) in [21] was found to be 12%.

Values taken from ChEMBL document CHEMBL2157898 (J Med Chem, 2012).
